In all, about 190,000 compounds went through this assay and about 200 (0.11%) were called active. The full list was thinned out, with actives kept by preference. Unmarked numbers belong to inactive results.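 Rule for the calls: active = inhibition above 80%; inactive = the rest.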
target: Broad substrate specificity ATP-binding cassette transporter ABCG2 (Homo sapiens) (UniProt Q9UNQ0); experiment: blockers of JC-1 export by ABCG2 – multiplex with ABCB1, IgMXP3 cells, flow cytometry, primary screen (AID 1325); conditions: JC-1 efflux, at 6.6 µM, active compounds read high
Sequence (Q9UNQ0 whole entry, looked up): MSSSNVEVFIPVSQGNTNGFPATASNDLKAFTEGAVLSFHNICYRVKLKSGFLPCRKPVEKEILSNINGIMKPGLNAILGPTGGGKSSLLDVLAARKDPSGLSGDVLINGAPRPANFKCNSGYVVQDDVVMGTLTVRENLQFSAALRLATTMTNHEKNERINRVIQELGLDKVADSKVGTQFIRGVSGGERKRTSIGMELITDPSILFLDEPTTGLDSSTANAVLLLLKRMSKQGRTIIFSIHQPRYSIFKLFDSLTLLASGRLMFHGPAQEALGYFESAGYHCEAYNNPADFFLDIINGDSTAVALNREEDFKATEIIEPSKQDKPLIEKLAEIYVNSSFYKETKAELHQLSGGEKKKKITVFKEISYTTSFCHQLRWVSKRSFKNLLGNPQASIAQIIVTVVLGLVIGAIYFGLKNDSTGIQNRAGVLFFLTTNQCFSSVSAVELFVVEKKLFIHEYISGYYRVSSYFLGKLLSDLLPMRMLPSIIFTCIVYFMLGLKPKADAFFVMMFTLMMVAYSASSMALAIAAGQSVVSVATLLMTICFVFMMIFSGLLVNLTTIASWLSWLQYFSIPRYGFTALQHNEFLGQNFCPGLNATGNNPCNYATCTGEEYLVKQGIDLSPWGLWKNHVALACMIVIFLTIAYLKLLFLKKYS
Outline: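 Test system: IgMXP3 (ABCG2) plus far-red-tagged CCRF-Adr (ABCB1) cells. Reagent: JC-1 dye as substrate. Timing: 10 min exposure at 25 °C with rotation, no wash. Measured by: flow cytometric JC-1 green MFI at 530 nm. Read-out: percent efflux inhibition, scaled nicardipine 100% to DMSO 0%. Control set: nicardipine and DMSO wells.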

SMILES | inhibition
CN1CCCN(C(=O)C2CCCCC2)CC1 | 3.74%
O=C(c1cncc(Br)c1)N1CCN(c2ccc([N+](=O)[O-])cc2)CC1 | 34.2%
CCOC(=O)c1c(NC(=O)c2ccc(Br)o2)sc2c1CCCC2 | 14.6%
COCCCNC(=O)/C=C/c1ccc(OCc2c(F)cccc2Cl)cc1 | 3.58%
COc1ccc(-n2c(C)cc(C(=O)CSc3nnc(-c4cccs4)o3)c2C)cc1 | 4.95%
O=C(NC1CCN(Cc2ccccc2)CC1)c1cc(Br)c(Br)[nH]1 | 4.52%
Cc1ccc2nc(SCc3cn4c(C)cc(C)nc4n3)[nH]c2c1 | 7.53%
Cc1nnsc1C(=O)Nc1cccc(Cl)c1C | 10.7%
O=C(CCCOc1ccc(Cl)cc1Cl)NNC(=O)C1CCC1 | 8.42%
Cc1ccc(C)c(NS(=O)(=O)c2ccc(OCC(=O)NCc3cccnc3)cc2)c1 | 0.12%
CSc1ccc(CN2C(=O)NC3(CCCCCC3)C2=O)cc1 | -1.59%
CCn1nc(C)cc1C(=O)N1CCCC(C(=O)c2cccc(OC)c2)C1 (configuration not stated) | -0.58%
CCOC(=O)c1sc(=NC(=O)/C=C/c2cccs2)n(C)c1C | 2.28%
Cc1nc2nc[nH]n2c(=O)c1C/C=C/c1ccccc1 | 0.18%
Cc1ccc(SCCC(=O)NC(C(C)C)C(C)C)cc1 | 29.5%
O=C(Cc1c[nH]c2ccccc12)N/N=C/c1cccc(F)c1 | 88.7% (active)
CC(Sc1nc2cc(Cl)ccc2s1)C(=O)Nc1ccc2c(c1)OCO2 (configuration not stated) | 0%
Cc1ccccc1N/C(SCc1ccc(Cl)cc1)=C(/C#N)C(N)=O | 9.99%
C/C(N)=C(/C#N)C(=O)COC(=O)C1CCN(C(=O)c2ccc(Cl)cc2)CC1 | 6.63%
CCCC(=O)NC(=S)Nc1ccc(CN2CCOCC2)cc1 | 1.31%
C[N+]1(CC(O)COc2ccccc2)CCN(C(=O)c2ccc([N+](=O)[O-])cc2)CC1 (configuration not stated) | 4.9%
CCOc1ccc(C(CC(=O)O)NC(=O)C23CC4CC(CC(C4)C2)C3)cc1OC (configuration not stated) | -1.01%
CCOC(=O)CNc1nc2ccccc2n2c(C)nnc12 | 4.58%

SMILES | inhibition
COc1ccc(OCCNS(=O)(=O)Cc2ccccc2)cc1 | 2.18%
CCOC(=O)c1ccc(NC(=S)Nc2cc(C)cc(C)n2)cc1 | 11.7%
COc1ccccc1NC(=S)N1CCC(NC(=O)C23CC4CC(CC(C4)C2)C3)CC1 | -0.01%
Cc1cc(NC(=O)CSc2nc3cc(Cl)ccc3c(=O)n2Cc2ccco2)no1 | 5.22%
CCNS(=O)(=O)c1ccc(NC(=O)c2cncc(Br)c2)cc1 | 19.8%
O=C(Nc1ccccc1C(=O)O)c1cc(S(=O)(=O)N2CCCCC2)cs1 | -0.42%
Cc1cc(C(=O)COC(=O)c2cccs2)c(C)n1-c1c(C)n(C)n(-c2ccccc2)c1=O | 1.17%
CCOC(=O)C1=C(CC)Nc2ccccc2N=C1N | 0.61%
CCc1nnc(NC(=O)CSc2nc(SC)ns2)s1 | 1.21%
CN(C)c1ccc2c(=O)[nH][nH]c(=O)c2c1 | 2.2%
COc1ccc(Cl)cc1N(CC(=O)N/N=C/c1ccc(OCC(N)=O)cc1)S(C)(=O)=O | 8.83%
O=S(=O)(Nc1ncccn1)c1ccc(NS(=O)(=O)c2cccc(Cl)c2Cl)cc1 | 0.94%
Cc1ccc(OCC(=O)NNC(=S)NCc2ccccc2)cc1 | -1.33%
Cc1ccc(O)c(NC(=S)NC(=O)COc2ccc(Br)cc2)c1 | 3.88%
COc1ccc(C(=O)COC(=O)c2nn(C)c(=O)c3ccccc23)c(OC)c1 | 8.17%
Cc1nn(CC(=O)Nc2ccc3c(c2)OCO3)c(C)c1[N+](=O)[O-] | 11.5%
O=C(c1ccc(-c2ccccc2)cc1)C1CCCN(C(=O)c2cncs2)C1 (configuration not stated) | 3.81%
Cc1cc(OC(=O)c2ccccc2Cl)ccc1N1C(=O)CCC1=O | 21.3%
COc1cccc(NC(=O)c2ccc(Cn3cc([N+](=O)[O-])cn3)o2)c1 | 89.2% (active)
CCCCn1c(=O)c(CCC(=O)OCC(=O)Nc2ccc(C)c(Cl)c2)nc2ccccc21 | 2.45%
CN(C)C(=O)c1cccn(Cc2cccc(C(F)(F)F)c2)c1=O | -0.69%
O=C(N/C(=C\c1ccc(F)cc1)C(=O)N1CCCCCC1)c1ccccc1 | 0.94%
CCOCC(=O)Nc1sc2c(c1C(=O)OCC)CCCC2 | 104% (active)

SMILES | inhibition
Cc1ccc(NC(=S)N(CCN(C)C)Cc2cccs2)cc1C | -0.22%
Cn1c(=O)c2c(nc(N/N=C/c3cccs3)n2Cc2ccc(Br)cc2)n(C)c1=O | 8.74%
C=CCNC(=O)CC12CC3CC(C1)CC(CC(=O)NCC=C)(C3)C2 | 0.78%
COc1ccc(-n2c(C)cc(C(=O)COC(=O)c3cc(OC)c(OC)cc3NC(=O)c3cccs3)c2C)cc1 | 91.7% (active)
CCc1ccc(NC(=O)c2ccc(Cn3cc([N+](=O)[O-])cn3)cc2)cc1 | 1.22%
Cn1cc(CN2CCCC(CO)C2)c(-c2ccc(Oc3ccccc3)cc2)n1 (configuration not stated) | -1.73%
CCC(C(=O)OCC(=O)Nc1ccccc1-c1ccccc1)c1ccccc1 (configuration not stated) | 3.04%
CCn1nc(C)c(/C=N/NC(=O)Cc2ccc(Cl)cc2)c1C | 9.46%
O=C(NCc1ccccc1Cl)C1CCC(CNc2c(N3CCCCC3)c(=O)c2=O)CC1 (configuration not stated) | 0%
O=C(Nc1ccc(C(=O)O)cc1)/C(=C/c1ccc([N+](=O)[O-])cc1)NC(=O)c1ccccc1 | 2.36%
c1ccc(-n2nnnc2-c2cccnc2)cc1 | 1.93%
CC(CNC(=O)c1ccc(N)cc1)NC(=O)c1ccc(N)cc1 (configuration not stated) | -4.01%
Cc1ccc(NC(=O)C2(N3CCC3=O)CCCCC2)cc1 | 0.01%
CC(C)CNC(=O)C(=O)NCc1ccccc1 | 7.35%
CCN(C(=O)CSc1nnc2ccccn12)C1CCS(=O)(=O)C1 (configuration not stated) | 6.4%
Nn1c(SCC(=O)Nc2nccs2)nncc1=O | 0.11%
Cc1nc(N)c(Br)c(C)c1Br | 2.8%
CC(C)(C)n1nc2c(c1NC(=O)c1cc3ccccc3o1)CSC2 | 0.23%
O=C1NC(c2ccc(-c3ccccc3[N+](=O)[O-])o2)C(C(=O)c2ccc(Cl)cc2)C(O)(C(F)(F)F)N1 (configuration not stated) | 14.6%
COc1ccccc1NC(=O)/C=C/C(=O)O | 3.21%
NNc1nc2c(Cl)cccc2s1 | -11.1%
O=C(NC1CC1)C1CCCN(C(=O)NC2CCCCC2)C1 (configuration not stated) | 6.29%
Cc1ccc(C(=O)COC(=O)c2cccc(N3C(=O)c4c(C)nc5ccccc5c4C3=O)c2)cc1C | 15.3%

SMILES | inhibition
Cc1cc(C(=O)N/N=C\C(Br)=C\c2ccccc2)c(C)o1 | 2.48%
N#C/C(=C/c1ccc(N2CCOCC2)o1)C(=O)N1CCOCC1 | 7.86%
CNC(=O)c1ccsc1NC(=O)c1ccc(S(=O)(=O)N2CCc3ccccc32)cc1 | 0.15%
C/C(=N/O)c1ccc(N2C(=O)C3C4C=CC(C3C2=O)C2C3C(=O)N(c5ccc(/C(C)=N/O)cc5)C(=O)C3C42)cc1 (configuration not stated) | -1.72%
COc1ccc(CNC(=O)CN(Cc2ccc(Cl)cc2)S(C)(=O)=O)cc1 | 3.97%
C=CCc1cccc2cc(C(=O)Nc3ccc(NC(C)=O)cc3)c(=O)oc12 | 0.59%
Clc1ncn(CCOc2ccccc2)c1Cl | 1.15%
S=C(c1ccc(-c2ccccc2)o1)N1CCCCC1 | 1.68%
NC(=O)CCC(NS(=O)(=O)c1ccc(Cl)cc1)C(=O)NCc1ccccc1Cl (configuration not stated) | 4.92%
Cc1cccc(N2C(=O)SC(SC(=Nc3ccccc3)Nc3ccccc3)C2=O)c1 (configuration not stated) | 0.89%
O=S(=O)(Nc1ccccn1)c1cccc(S(=O)(=O)c2ccc(Cl)cc2)c1 | -0.57%
O=C1OCC2=C1C(c1ccccc1)CC(=O)N2c1cccc(F)c1 (configuration not stated) | 10.8%
CC1(C)CC(=O)C2=C(C1)Nc1cc(C(=O)c3ccccc3)ccc1NC2c1ccccn1 (configuration not stated) | 1.87%
COCCCNC(=O)CNC(=S)N(Cc1cc(OC)c(OC)c(OC)c1)C1CCCC1 | -0.12%
COC(=O)c1ccc(CSc2nncn2N)cc1 | -1.84%
Cc1ccc2sc(NNC(=O)c3ccc4c(c3)OCCO4)nc2c1C | 0%
COc1cccc(NC(=O)CC(c2ccc(OC(C)C)cc2)c2ccccc2OC)c1 (configuration not stated) | 10.9%
O=C(Cn1ncc(N2CCCC2)c(Br)c1=O)c1ccc(Cl)cc1 | 8.74%
Cc1cc(C)cc(NC(=O)Cn2cnc3c(nnn3Cc3ccc(F)cc3)c2=O)c1 | 0.29%
O=C(NCc1ccccn1)c1cc(Br)ccc1Cl | 2.2%
CC(C)CCN1C(=O)c2ccc(C(=O)Nc3cccc(S(N)(=O)=O)c3)cc2C1=O | -4.62%
COc1ccccc1-c1nnc(NC(=O)c2ccc3ncsc3c2)o1 | -4.46%
O=C(Cc1ccc(F)cc1)N/N=C/c1ccc2c(c1)OCO2 | 10.1%
